From ChEMBL document CHEMBL1687827, “Profiling the Aspergillus fumigatus proteome in response to caspofungin” (2011)
The source made the active and inactive calls. The rule behind the calls is not given here.

Assays:
Aspergillus fumigatus [1] = test: Induction of change in isocitrate dehydrogenase Idp1, putative protein level in iTRAQ-116 labelled secreted fraction of drug-susceptible Aspergillus fumigatus KU80 delta-akuB at 0.12 ug/ml after 48 hrs in YPD medium by MS (MS/MS) analysis relative to control; type: functional
Outline: (§1)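 Conidia (1 × 10⁵/ml) grown in YPD, 37°C, 225 rpm, ± 0.12 μg/ml caspofungin; filtrate taken as secreted fraction, French-press lysate 5,000 × g pellet as cell wall/plasma membrane. Trypsin digests 8-plex iTRAQ-labelled (drug-free channels as references), pooled, 2D-chromatography, MS/MS. Median-normalized; protein ratio = median of unique-peptide ratios, log2 normalized.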

Aspergillus fumigatus [2] = test: Induction of change in 60S ribosomal protein P0 protein level in iTRAQ114 labelled cell wall fraction of drug-susceptible Aspergillus fumigatus KU80 delta-akuB at 0.12 ug/ml after 24 hrs in YPD medium by MS (MS/MS) analysis relative to control; type: functional
Outline: (§2)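 Conidia at 1 × 10⁵/ml grown shaking at 37°C in YPD with or without 0.12 μg/ml caspofungin; mycelia filtered at 24 or 48 h. Secreted fraction taken from the filtrate; cell wall/plasma membrane pellet recovered after French-press lysis and a 5,000 × g spin. Proteins trypsin-digested and iTRAQ-labelled, drug vs no-drug channels at each time, then 2D LC-MS/MS. Protein ratio is the median of ratios from uniquely assigned peptides after median normalization.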

Aspergillus fumigatus [3] = test: Induction of change in ribosomal protein L35, putative protein level in iTRAQ114 labelled secreted fraction of drug-susceptible Aspergillus fumigatus KU80 delta-akuB at 0.12 ug/ml after 24 hrs in YPD medium by MS (MS/MS) analysis relative to control; type: functional; outline: as §1
Aspergillus fumigatus [4] = test: Induction of change in ribosomal protein L27a gene expression in drug-susceptible Aspergillus fumigatus KU80 delta-akuB at 0.12 ug/ml after 24 hrs in YPD medium by microarray analysis relative to control; type: functional
Outline: (§3)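 Mycelia grown from 1 × 10⁵ conidia/ml in YPD at 37°C, 225 rpm, with or without 0.12 μg/ml caspofungin. Total RNA extracted, DNase-treated; 2 μg labelled per TIGR SOP M007 for whole-genome array hybridization. Three independent experiments with dye flip (6 replicates); >2-fold change deemed significant.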

Aspergillus fumigatus [5] = test: Induction of change in allergen Asp F3 protein level in iTRAQ-116 labelled secreted fraction of drug-resistant Aspergillus fumigatus EMFR-S678P at 0.12 ug/ml after 48 hrs in YPD medium by MS (MS/MS) analysis relative to control; type: functional
Outline: (§4)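 Conidia at 1 × 10⁵/ml were grown at 37°C, shaking at 225 rpm, in YPD with or without 0.12 μg/ml caspofungin for 24 or 48 h. The culture filtrate was kept as the secreted fraction. Mycelia were lysed by French press in HEPES/glycerol/EDTA/PMSF/DTT buffer, and the 5,000 × g pellet was washed to give CW/PM. Proteins were reduced, alkylated and trypsin-digested at 37°C overnight, then iTRAQ-labelled and run by 2D LC-MS/MS. Ratios are the median of unique-peptide ratios, median-normalized, versus the no-drug control.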

Aspergillus fumigatus [6] = test: Antifungal activity against drug-resistant Aspergillus fumigatus EMFR-S678P assessed as reduction in colony size at 0.12 ug/ml; type: functional, organism-based
Aspergillus fumigatus [7] = test: Antifungal activity against drug-susceptible Aspergillus fumigatus KU80 delta-akuB assessed as change in hyphal morphology by RPMI medium; type: functional; conditions: read-out: MEC
Outline: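 CLSI M38-A2 broth microdilution, run in triplicate in RPMI or YPD medium as the line specifies. Caspofungin was dissolved in sterile water. The minimum effective concentration (MEC) was the lowest concentration giving a significant change in hyphal morphology visible to the eye.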

Aspergillus fumigatus [8] = test: Induction of change in isocitrate dehydrogenase Idp1, putative protein level in iTRAQ-118 labelled cell wall fraction of drug-susceptible Aspergillus fumigatus KU80 delta-akuB at 0.12 ug/ml after 24 hrs in YPD medium by MS (MS/MS) analysis relative to control; type: functional; outline: as §1
Aspergillus fumigatus [9] = test: Induction of change in glucosamine-fructose-6-phosphate aminotransferase protein level in iTRAQ-118 labelled cell wall fraction of drug-resistant Aspergillus fumigatus EMFR-S678P at 0.12 ug/ml after 48 hrs in YPD medium by MS (MS/MS) analysis relative to control; type: functional; outline: as §4
Aspergillus fumigatus [10] = test: Induction of change in plasma membrane H -ATPase protein level in iTRAQ-116 labelled secreted fraction of drug-susceptible Aspergillus fumigatus KU80 delta-akuB at 0.12 ug/ml after 48 hrs in YPD medium by MS (MS/MS) analysis relative to control; type: functional; outline: as §1
Aspergillus fumigatus [11] = test: Antifungal activity against drug-susceptible Aspergillus fumigatus KU80 delta-akuB assessed as reduction in colony size at 0.12 ug/ml; type: functional, organism-based
Aspergillus fumigatus [12] = test: Induction of change in ribosomal protein L26 gene expression in drug-susceptible Aspergillus fumigatus KU80 delta-akuB at 0.12 ug/ml after 24 hrs in YPD medium by microarray analysis relative to control; type: functional; outline: as §3
Aspergillus fumigatus [13] = test: Induction of change in hypothetical protein locus AFUA_8G07100 level in iTRAQ-116 labelled secreted fraction of drug-susceptible Aspergillus fumigatus KU80 delta-akuB at 0.12 ug/ml after 48 hrs in YPD medium by MS (MS/MS) analysis relative to control; type: functional; outline: as §1
Aspergillus fumigatus [14] = test: Induction of change in 60S ribosomal protein L27e protein level in iTRAQ-118 labelled cell wall fraction of drug-susceptible Aspergillus fumigatus KU80 delta-akuB at 0.12 ug/ml after 24 hrs in YPD medium by MS (MS/MS) analysis relative to control; type: functional; outline: as §2
Aspergillus fumigatus [15] = test: Induction of change in pyruvate decarboxylase PdcA, putative protein level in iTRAQ-118 labelled cell wall fraction of drug-susceptible Aspergillus fumigatus KU80 delta-akuB at 0.12 ug/ml after 24 hrs in YPD medium by MS (MS/MS) analysis relative to control; type: functional; outline: as §1
Aspergillus fumigatus [16] = test: Induction of change in hypothetical gene locus AFUA_4G11270 expression in drug-susceptible Aspergillus fumigatus KU80 delta-akuB at 0.12 ug/ml after 48 hrs in YPD medium by microarray analysis relative to control; type: functional
Outline: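 Mycelia grown in YPD ± 0.12 μg/ml caspofungin (1 × 10⁵ conidia/ml, 37°C, shaking) and harvested at 24 or 48 h. Total RNA extracted, DNase-treated and quality-checked; 2 μg labelled per TIGR SOP M007 and hybridized to whole-genome arrays. Three independent experiments with dye flip (6 replicates); drug vs untreated fold change.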

Aspergillus fumigatus [17] = test: Induction of change in 14-3-3 family protein ArtA, putative protein level in iTRAQ-116 labelled secreted fraction of drug-susceptible Aspergillus fumigatus KU80 delta-akuB at 0.12 ug/ml after 48 hrs in YPD medium by MS (MS/MS) analysis relative to control; type: functional; outline: as §2
Aspergillus fumigatus [18] = test: Induction of change in hypothetical gene locus AFUA_6G06840 expression in drug-susceptible Aspergillus fumigatus KU80 delta-akuB at 0.12 ug/ml after 48 hrs in YPD medium by microarray analysis relative to control; type: functional; outline: as §3

CC[C@H](C)C[C@H](C)CCCCCCCCC(=O)N[C@H]1C[C@@H](O)[C@@H](NCCN)NC(=O)[C@@H]2[C@@H](O)CCN2C(=O)[C@H]([C@H](O)CCN)NC(=O)[C@H]([C@H](O)[C@@H](O)c2ccc(O)cc2)NC(=O)[C@@H]2C[C@@H](O)CN2C(=O)[C@H]([C@@H](C)O)NC1=O [CASPOFUNGIN]
fold change (FC) (Aspergillus fumigatus [1]): -6.1 | fold change (FC) (Aspergillus fumigatus [2]): 2.1 | fold change (FC) (Aspergillus fumigatus [3]): 1.4 | fold change (FC) (Aspergillus fumigatus [4]): 3.6 | fold change (FC) (Aspergillus fumigatus [5]): -1.52 | Activity (Aspergillus fumigatus [6]): Active | minimal effective concentration (Aspergillus fumigatus [7]): 0.25 µg/mL | fold change (FC) (Aspergillus fumigatus [8]): -2.1 | fold change (FC) (Aspergillus fumigatus [9]): -1.07 | fold change (FC) (Aspergillus fumigatus [10]): -1.7 | Activity (Aspergillus fumigatus [11]): Active | fold change (FC) (Aspergillus fumigatus [12]): 5.3 | fold change (FC) (Aspergillus fumigatus [13]): 2.1 | fold change (FC) (Aspergillus fumigatus [14]): 2.6 | fold change (FC) (Aspergillus fumigatus [15]): -2.3 | fold change (FC) (Aspergillus fumigatus [16]): 3.7 | fold change (FC) (Aspergillus fumigatus [17]): -2 | fold change (FC) (Aspergillus fumigatus [18]): -2.1
